The data set deals with MS2 coat protein. The data set can be described thus: apparent Kd, MS2 coat protein; higher = weaker binding; RNA-MaP array; FMN 200 µM where present. The essentials:
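Green signal from SNAP-549-labelled MS2 coat protein was normalised to red-channel RNA signal and to the median Fmax of control clusters. The protein was titrated from 0.7 or 1.5 nM, doubling to 3 µM, without and then with constant ligand, over designs transcribed by stalled E. coli RNA polymerase on Illumina sequencing-chip clusters, in 100 mM Tris-HCl pH 7.5, 80 mM KCl, 4 mM MgCl2, BSA, DTT, yeast tRNA and Tween-20. The apparent Kd is the median of filtered per-cluster binding-curve fits.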

Setting [1] is: designed as: OFF switch for flavin mononucleotide, no ligand.
Setting [2] is: ligand present: flavin mononucleotide, designed as: OFF switch for flavin mononucleotide.
The mark [3] stands for this setting: designed as: ON switch for flavin mononucleotide, no ligand.
The mark [4] stands for this setting: ligand present: flavin mononucleotide, designed as: ON switch for flavin mononucleotide.

The apparent Kd is a dissociation constant that holds for the conditions of the assay. Turning to “UCAUACAUGACAUGACAUGACAUGAGGAUCACCCAUGUUUACAAGGAUAUGUUGAUGAAACAUCAACAGAAGGUGUAUUGGACU”, the “apparent Kd” value is, setting by setting: under setting [1], 51.8 nM; under setting [2], 172 nM.
With “AAAAGGUGAGGAUAUUCGGCGCCGGGAAGGUUGGUGCGGAUGAAGAAGGCACAUGAGGAUCACCCAUGUAAUAA”, the “apparent Kd” value runs as follows: under setting [1], 63 nM; under setting [2], 49.1 nM.
For the sequence “UGCGUACAAGCAGACAUGAGGAUCACCCAUGUAGUCUUAUGCGAGGAUAUCGGGAAGGAGGAUUCCGAGAAGGUGCGGUGAGCC”, the “apparent Kd” value under setting [3] amounted to 25.4 nM and the “apparent Kd” value under setting [4] amounted to 21.9 nM.
“CGAAACUACGAGAAGGACAUGUGGUCCUUCAGUUACAUGAGGAUCACCCAUGUAGGAUAUCGUAGUUUCAGGAUCGUGAGAUCU”: the “apparent Kd” value under setting [1] is 38.7 nM and the “apparent Kd” value under setting [2] worked out at 9.81 nM.
With “GUGGUACAUGAGGAUCACCCAUGUUAGGAUAUCGCGUGAGGUUUUACUUCCGCACGCGCGAGAAGGGACGUCUU”, the “apparent Kd” value runs as follows: under setting [1], 36.2 nM; under setting [2], 29.5 nM.
In the case of “GUUAUUGACAAGAAGGCAAACAUGAGGAUCACCCAUGUUCUACAUGUAUAUUGAGGAUAUUGCCAAUACAUGAGGAUCACCCAG”, the “apparent Kd” value is 45 nM under setting [1] and 53.3 nM under setting [2].
“GUCCUACAUGAGGAUCACCCAUGUGAGGAUAUGGAUUCGCUGGCCGUAGCCAGUGGAUCCAGAAGGCGCAUGAU”: the “apparent Kd” value reads like this: under setting [1], 26.9 nM; under setting [2], 82.8 nM.
As for “UUAUUUCCUCAUGUACAUGAGGAACAUGAGGAUCACCCAUGUAGAAGGAUUUCAAUAAAAUUAAAAUAGGAUAUACAUAUAUUU”, the “apparent Kd” value reads like this: under setting [1], 68.3 nM; under setting [2], 81.6 nM.
As for “AAACACGGAGGAUAUACAGGUUCGGGAAACCGAACCGGCUGACAUGAGGAUCACCCAUGUAGAAGGCCGAAAUA”, the “apparent Kd” value runs as follows: under setting [1], 19.3 nM; under setting [2], 45.8 nM.
On the same counts, the results for “GUGGUACAUGAGGAUCACCCAUGUUAGGAUAUCGCGUGAGGUAAAACUUACACACACACGAGAAGGGACGUCUU” are 45.9 nM and 41 nM.
On to “GGUCCAUCAUGAGGAUAUGGCACCUUAUUGGUGCCAGAAGGCAUGUGUAUACACAUGAGGAUCACCCAUGUAAUAAAUUGGACC”, for which the “apparent Kd” value turned out to be 144 nM under setting [3] and 22.2 nM under setting [4].
On to “CCGAAUAUGCAGGAUAUCUUAUCGGAAACGAUAAGAGAAGGGUAAACAUGAGGAUCACCCAUGUUCCUUAACGG”, for which the “apparent Kd” value is, setting by setting: under setting [1], 20.3 nM; under setting [2], 21 nM.
Take “GUGCCUUGGGAGAAGGCCCAAUGCAAAGCAUCGGGAGGAUAUUCAUAUAAUAAAUAAACAUGAGGAUCACCCAUGUGGCACAAA”: the “apparent Kd” value under setting [3] amounted to 447 nM and the “apparent Kd” value under setting [4] came to 33 nM.
“AGCUACACCCAGAAGGACAUGAGGAUCACCCAUGUAGGAUAUGGGACACACAGUGCCAUGUAGAGAAAUUACGCUAGUGUAGCG”: the “apparent Kd” value by setting is: under setting [3], 14.3 nM; under setting [4], 8.42 nM.
Consider “UGGGAACGAGGAUAUCGAUGGUGGAACAUGAGGAUCACCCAUGUAUGAGAUAGUGUAGUUCGAGAAGGCGUUAAGU”, for which the “apparent Kd” value by setting is: under setting [1], 68.6 nM; under setting [2], 33.8 nM.
Consider “GGUCGUCCCAUUAACAUGAGGAUCACCCAUGUCAAAAGACAUGAGGAUAUGCUACCUAAUUGGUAGCAGAAGGCAUGGACGACC”, for which the “apparent Kd” value under setting [3] was 1170 nM and the “apparent Kd” value under setting [4] is 84.7 nM.
Regarding “UUUAUAAAGAAAGGAUAUAGUAUAAUAAUUUAAUUAGAAGGUUCACACAUGAGGAUCACCCAUGUAUGAGGAUCACCCAUGUAU”, the “apparent Kd” value under setting [1] was 35.2 nM and the “apparent Kd” value under setting [2] is 29.1 nM.
Turning to “AUGGACGCAGGAUAUACAUGAGGAUCACCCAUGUUAGGGUUAAGAGAAGGAAGGGAGAGUAGAAGGGCGAGAGU”, the “apparent Kd” value was determined as 118 nM under setting [1] and 89.3 nM under setting [2].
Turning to “AGUGUCGGCACAGGAUAUGAGAUGCCGGCAGACAUGAGGAUCACCCAUGUAAGCGAACCAGGCAGUCAGAAGGGUGAUCGACAA”, the “apparent Kd” value under setting [3] stood at 46.8 nM and the “apparent Kd” value under setting [4] was 24.4 nM.
Regarding “GCGCUUAUACAGAAGGCCAUAUACAUGAGGAUCACCCAUGUUAUUUGGUGGAGGAUAUGUUUUUUAUUACAGGUUGAUGAGCGC”, the “apparent Kd” value came out at 7.58 nM under setting [3] and 6.52 nM under setting [4].
In the case of “CCUAUGUGAGGAUAUCACUGGUCUUCUUUUAUUUUUUACAGUGAGAAGGCACAUGAGGAUCACCCAUGUCGGUG”, the “apparent Kd” value is, setting by setting: under setting [1], 107 nM; under setting [2], 36.4 nM.
For “UCGUGUCAUGUAGGAUAUGACACAGGAAACUGGUCAGAAGGACAUGAGGAUCACCCAUGUAAAAUGUUCAAGAAUAACGCAUGC”, the “apparent Kd” value worked out at 78.8 nM under setting [1] and 161 nM under setting [2].
“GUACCUUAUGAGAAGGCGAUCAUGAAACAUGAUCGAGGAUAUCAUGUAAACAUGAGGAUCACCCAUGUAUGGGUAUUAUGGUAC”: the “apparent Kd” value worked out at 191 nM under setting [3] and 25.6 nM under setting [4].
With “AAUAACAGAGGAUAUACUAUUUUAUGUGUUUGUUAUUUUGAACAUGAGGAUCACCCAUGUAGAAGGCUGAAUGA”, the “apparent Kd” value runs as follows: under setting [1], 27.7 nM; under setting [2], 28 nM.
In the case of “UUUUAACAUGAGGAUCACCCAUGUGAGGAUAUCGAAAUUUAUAUUAAUAUUAAUUAUUCGAGAAGGCACAUUUU”, the “apparent Kd” value runs as follows: under setting [1], 119 nM; under setting [2], 126 nM.
“CUGUUCCGUGUAGGAUAUGCAUAUUCCCAUUAUGCAGAAGGACAUGAGGAUCACCCAUGUAUGUUAUUAUCAUGUGUUACAUGC”: the “apparent Kd” value is, setting by setting: under setting [1], 44.4 nM; under setting [2], 453 nM.
Consider “GGAUUUGGUCCAAUUUCGGUGAGUAAGGAUAUGCAUGGCAUACAUGAGGAUCACCCAUGUUGUCGGCAGAAGGUGCCACAACGU”, for which the “apparent Kd” value runs as follows: under setting [3], 45.7 nM; under setting [4], 16.3 nM.
“GAGUAGUUGAAAGGAUAUUGAUUAUUGUAGGAUCAAGAAGGUUCUAACAUGAGGAUCACCCAUGUAGGACUAUUCCUGUGUAUC”: the “apparent Kd” value is, setting by setting: under setting [3], 13 nM; under setting [4], 10.8 nM.
Take “AGGUAACAUGAGGAUCACCCAUGUCAGGAUAUCAUGAAGAUUAGAUUAGAGGAGAGGUUGAGAAGGGACUAUAU”: the “apparent Kd” value runs as follows: under setting [1], 55.6 nM; under setting [2], 49.5 nM.
On to “UUAUACAUUCGAGGAUAUCGGAGAGAGAUCAUUCGAGAAGGCGAUUCAUGAUGUAUUAUCCUGGACAUGAGGAUCACCCAUGUA”, for which the “apparent Kd” value reads like this: under setting [3], 101 nM; under setting [4], 68.1 nM.
Turning to “GGUGAAGCAGGAUAUGUAUCGAUAUACAUGAGGAUCACCCAUGUCAUGUUCGAAUCGCAUAUAGAAGGGCUUCACC”, the “apparent Kd” value by setting is: under setting [1], 13.4 nM; under setting [2], 16.7 nM.
As to “AGGAAGUAAGGAUAUGCUGCUCGUCACUUGCGUGAUGAGUAGCAGAAGGUACAUGAGGAUCACCCAUGUAAAGA”, the “apparent Kd” value reads like this: under setting [1], 23.7 nM; under setting [2], 20.6 nM.
Take “GUGCGGUAGGAGAAGGACGGAGGCUUCUUUUCAUACAUGAGGAUCACCCAUGUAGGAUAUCCUACCUCACGCGGCCUCCUUCUG”: the “apparent Kd” value runs as follows: under setting [1], 4.77 nM; under setting [2], 4.99 nM.
As for “GUAGUGCUCAUAGGAUAUCGGGAGCAACGUAGACAGGUUGCACAUGAGGAUCACCCAUGUAAAGUCGAGAAGGGUGAUCACGCC”, the “apparent Kd” value worked out at 599 nM under setting [3] and 177 nM under setting [4].
As for “UUGUUGUAUGUAGGAUAUGCGUAUUGUUAUUAUGCAGAAGGACAUGAGGAUCACCCAUGUAUAUUAUUAUUAUAUAUUAUAUAU”, the “apparent Kd” value under setting [1] came out at 26.3 nM and the “apparent Kd” value under setting [2] came to 43.5 nM.
As for “UUCAAGUCAGGAUAUCCAUAUUUCUGAUAUAACGGUACUUUGGAGAAGGGACAUGAGGAUCACCCAUGUAAUCU”, the “apparent Kd” value was 24.5 nM under setting [1] and 28.3 nM under setting [2].
The corresponding values for “UGCUGUGUCAGAGGAUAUACGUCAAUAAUCCAUUGCAAAUAGCGAUGGACAUGAGGAUCACCCAUGUAGAAGGCUGUCACAGCA” are 58.3 nM and 242 nM.
On the same counts, the results for “UACCGCUCUGAAGGAUAUCCACUGGGAUGCUGGAUGUAUGAGCGUACAUGAGGAUCACCCAUGUAGGAGAAGGUCAGGCAUUCC” are 5.8 nM and 7.84 nM.
Consider “CGUCUAUGCAAGAAGGCAUGAAACAUGAGGAUCACCCAUGUCAAAGACAUGAGGAUAUUGCAUAGACGAAAAGUGCGAAAGCAC”, for which the “apparent Kd” value under setting [4] was determined as 3.32 nM.
Turning to “UUAUUAAGUGUGAGGAUAUGCUGGUCCUUGGAUCAGCAGAAGGCACAUGAGGAUCACCCAUGUAAUAUAUUUAU”, the “apparent Kd” value runs as follows: under setting [1], 103 nM; under setting [2], 389 nM.
Take “CUCGGACAUGAGGAUCACCCAUGUGAGGAUAUGAUGCGAUCGUCGAAAGACGAUAGCAUCAGAAGGCACAAAUG”: the “apparent Kd” value was determined as 75.6 nM under setting [1] and 301 nM under setting [2].
As to “GAAGAACAUGAGGAUCACCCAUGUGAUUCGCAUGUAGGAUAUGGGCACGCGCCCGCGUGUCUAGAAGGACAGGCUA”, the “apparent Kd” value runs as follows: under setting [3], 69.3 nM; under setting [4], 109 nM.
Consider “GAGGAACAUGAGGAUCACCCAUGUGAGGAUAUGCAUAGUGAGGUAGUAGACGUUUAUUGCAGAAGGUACACUGA”, for which the “apparent Kd” value is, setting by setting: under setting [1], 27.4 nM; under setting [2], 27.8 nM.
As to “AAAUCGGUAGGAUAUACGAUUUGGUACUAGACCGAGGAACCACAUGAGGAUCACCCAUGUAGAAGGACCAGAUA”, the “apparent Kd” value was found to be 20.7 nM under setting [1] and 13.9 nM under setting [2].
As for “GGAUAGGACAGAGGAUAUACGUGCUAGAGAUACUAGUAAAAUUUCCUCACAUGAGGAUCACCCAUGUAGAAGGCUGUCCUAUCG”, the “apparent Kd” value under setting [1] turned out to be 36.1 nM and the “apparent Kd” value under setting [2] was 684 nM.
For “CUAGCAACAUGAGGAUCACCCAUGUAGGAUAUCGCUAUUGUAAUCAUGAAACAUGAUUACAAUAGCGAGAAGGACAUAUGCUAC”, the “apparent Kd” value reads like this: under setting [1], 9.59 nM; under setting [2], 11 nM.
“ACUACUUACUAGGAUAUCAGAGUCGAAAGACUCUGAGAAGGAGUAACAUGAGGAUCACCCAUGUGUCCUAUAGU”: the “apparent Kd” value was found to be 17.9 nM under setting [1] and 29.4 nM under setting [2].
The corresponding values for “UUAUUUUUACAGAAGGUUUAAUAAUAUGUAUGAGAAGGAUAUGUAACAUGAGGAUCACCCAUGUUUUAUUUAUAUGAGGUUCAU” are 10.8 nM and 9.27 nM.

The values above are taken from the EternaBench riboswitch data.
